ChEMBL document CHEMBL1149397, “Trace amine-associated receptor agonists: synthesis and evaluation of thyronamines and related analogues” (J Med Chem, 2006)
The source made the active and inactive calls. The calls are words filed in the database; no cut-off is given here.

Experiments:
[1] = target: Trace amine-associated receptor 1 (Rattus norvegicus, UniProt Q923Y9); test: Activity at rat TAAR1 by measuring cAMP accumulation in HEK293 cells; type: functional, cell-based
Summary of the method: (§1)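 HEK293 cells stably transfected with rat or mouse TAAR1, harvested and preincubated in Krebs-Ringer-HEPES with 200 µM IBMX. Then 1 h at 37 °C in KRH with 100 µM IBMX plus test compound, forskolin (10 µM) or DMSO vehicle. cAMP was measured by [³H]cAMP competitive binding after boiling, as % of forskolin control. EC₅₀ came from concentration-response curves, triplicate runs, averaged over experiments.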

[2] = target: Trace amine-associated receptor 1 (Mus musculus, UniProt Q923Y8); test: Activity at mouse TAAR1 by measuring cAMP accumulation in HEK293 cells; type: functional, cell-based; summary of the method: as §1
Mus musculus [3] = test: Hypothermia induction in C57BL/6J mice at 50 mg/kg, ip; type: functional, organism-based; design: dose 50 mg/kg
Summary of the method: (§2)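 Male C57BL/6J mice, about 7-10 weeks old, dosed i.p. at 2, 10, 25 or 50 mg/kg. Vehicle was 100% DMSO, or 60-65% DMSO in saline for some compounds. Rectal temperature was taken before dosing and at 30, 60, 120, 180, 240 and 1440 min, with room at 19-21 °C. Groups were 2-4 mice, analysed by two-way ANOVA with Bonferroni post hoc tests (P < 0.05).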

Mus musculus [4] = test: Efficacy for hypothermia induction in ip dosed C57BL/6J mice; type: functional; summary of the method: as §2

Sequence of Trace amine-associated receptor 1 (Mus musculus, UniProt Q923Y8) (Q923Y8 whole entry): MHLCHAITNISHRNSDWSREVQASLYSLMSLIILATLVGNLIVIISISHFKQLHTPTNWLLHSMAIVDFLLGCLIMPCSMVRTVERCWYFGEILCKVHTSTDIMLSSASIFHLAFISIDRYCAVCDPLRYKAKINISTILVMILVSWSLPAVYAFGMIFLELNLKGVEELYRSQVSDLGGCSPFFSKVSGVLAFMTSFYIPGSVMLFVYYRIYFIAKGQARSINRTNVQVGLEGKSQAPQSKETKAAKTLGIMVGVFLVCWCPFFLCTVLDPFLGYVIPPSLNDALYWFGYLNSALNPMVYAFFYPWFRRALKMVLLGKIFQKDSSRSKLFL
Sequence of Trace amine-associated receptor 1 (Rattus norvegicus, UniProt Q923Y9) (Q923Y9 whole entry): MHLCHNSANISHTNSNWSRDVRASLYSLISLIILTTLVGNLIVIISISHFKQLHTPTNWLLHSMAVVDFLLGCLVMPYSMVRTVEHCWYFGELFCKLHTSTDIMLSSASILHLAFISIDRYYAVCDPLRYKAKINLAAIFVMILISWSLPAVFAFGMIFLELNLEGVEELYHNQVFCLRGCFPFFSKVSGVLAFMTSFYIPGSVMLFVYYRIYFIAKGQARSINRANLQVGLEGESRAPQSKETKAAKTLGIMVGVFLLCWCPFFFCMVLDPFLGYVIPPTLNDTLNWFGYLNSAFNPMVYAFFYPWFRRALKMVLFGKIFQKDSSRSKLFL

Row | Compound | EC50 [1] [nM] | EC50 [2] [nM] | Activity (Mus musculus [3]) | ED50 (Mus musculus [4]) [µmol/kg]
1 | c1ccc(CNCCc2ccc(OCc3ccccc3)cc2)cc1 | > 1000 | > 1000 | – | –
2 | NCCc1ccc(OCc2ccc(C(F)(F)F)cc2)c(I)c1 | > 1000 | 284 | – | –
3 | COc1cccc(COc2ccc(CCN)cc2)c1 | 141 | 194 | – | –
4 | NCCc1ccc(OCc2ccc(C(F)(F)F)cc2)cc1 | 55 | 20.2 | – | –
5 | CN(C)CCc1ccc(OCc2ccccc2)cc1 | > 1000 | 192 | – | –
6 | NCCc1ccc(OCc2ccc(F)cc2)cc1 | 72 | 38.5 | – | –
7 | CCCCNCCc1ccc(OCc2ccccc2)cc1 | > 1000 | > 1000 | – | –
8 | NCCc1ccc(Oc2ccc(O)c(I)c2)cc1 | 800 | > 1000 | – | –
9 | CCCNCCc1ccc(OCc2ccccc2)cc1 | > 1000 | > 1000 | – | –
10 | NCCc1ccc(OCc2ccc([N+](=O)[O-])cc2)cc1 | 64 | 21.5 | – | –
11 | NCCc1ccc(Oc2ccccc2)c(I)c1 | 2.4 | 35 | Active | 30
12 | NCCc1ccc(Oc2cc(I)c(O)c(I)c2)c(I)c1 | > 1000 | > 1000 | – | –
13 | CNCCc1ccc(OCc2ccccc2)cc1 | 119 | 54 | – | –
14 | NCCc1cc(I)c(Oc2ccc(O)cc2)c(I)c1 | – | 371 | – | –
15 | NCCc1ccc(OCCCc2ccccc2)cc1 | 89 | 102 | – | –
16 | CNCCc1ccc(Oc2ccc(O)cc2)c(I)c1 | 18 | 221 | – | –
17 | NCCc1ccc(OCc2ccccc2)c(I)c1 | 77 | 221 | – | –
18 | CCNCCc1ccc(OCc2ccccc2)cc1 | > 1000 | 71 | – | –
19 | NCCc1cc(I)c(Oc2ccc(O)c(I)c2)c(I)c1 | – | > 1000 | – | –

Row | Compound | EC50 [1] [nM] | EC50 [2] [nM] | Activity (Mus musculus [3]) | ED50 (Mus musculus [4]) [µmol/kg]
20 | NCCc1ccc(OCC(=O)c2ccccc2)cc1 | 309 | 83 | – | –
21 | NCCc1ccc(Oc2ccc(O)cc2)cc1 [THYRONAMINE] | – | 1000 | – | –
22 | CNCCc1ccc(Oc2ccc(F)cc2)c(I)c1 | 2.7 | 32.5 | Active | –
23 | NCCc1ccc(Oc2ccccc2)cc1 | 38 | 296 | – | –
24 | OCCc1ccc(Oc2ccc(O)cc2)c(I)c1 | > 1000 | > 1000 | – | –
25 | CNCCc1ccc(OCc2ccc(C(F)(F)F)cc2)cc1 | 61 | 12 | Active | –
26 | CNCCc1ccc(Oc2ccc(OC)cc2)c(I)c1 | 107 | > 1000 | – | –
27 | NCCc1cc(I)c(Oc2cc(I)c(O)c(I)c2)c(I)c1 | – | > 1000 | – | –
28 | Cc1cc(C)cc(COc2ccc(CCN)cc2)c1 | 137 | 98 | – | –
29 | NCCc1ccc(OCc2ccccc2)cc1 | 209 | 168 | – | –
30 | CNCCc1ccc(Oc2ccc(C(F)(F)F)cc2)c(I)c1 | > 1000 | > 1000 | – | –
31 | NCCc1ccc(OCc2c(F)c(F)c(F)c(F)c2F)cc1 | > 1000 | > 1000 | – | –
32 | NCCc1ccc(Oc2cc(I)c(O)c(I)c2)cc1 | > 1000 | > 1000 | – | –
33 | NCCc1ccc(OCCc2ccccc2)cc1 | 203 | 207 | – | –
34 | CNCCc1ccc(OCc2ccccc2)c(I)c1 | 68 | 106 | – | –
35 | NCCc1ccc(Oc2ccc(O)c(I)c2)c(I)c1 | – | 1000 | – | –
36 | Cc1cc(CCN)ccc1Oc1ccc(O)cc1 | 33 | 116 | Active | –
37 | COc1cc(COc2ccc(CCN)cc2)cc(OC)c1 | 333 | 123 | – | –
38 | NCCc1ccc(OCCCCc2ccccc2)cc1 | 43 | 80 | – | –
